Mdm2-MdmX inh – inhibitors of human Mdm2/MdmX interaction | O15151+Q00987 | SaOS-2 split-luciferase Mdm2/MdmX complementation, luminescence | inhibition, % at 8 µM | 330,000 compounds, 3% hits | AID 485346;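 active means inhibition of at least 50% at 8 µM in the primary screen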
Target sequence (O15151 whole entry, looked up): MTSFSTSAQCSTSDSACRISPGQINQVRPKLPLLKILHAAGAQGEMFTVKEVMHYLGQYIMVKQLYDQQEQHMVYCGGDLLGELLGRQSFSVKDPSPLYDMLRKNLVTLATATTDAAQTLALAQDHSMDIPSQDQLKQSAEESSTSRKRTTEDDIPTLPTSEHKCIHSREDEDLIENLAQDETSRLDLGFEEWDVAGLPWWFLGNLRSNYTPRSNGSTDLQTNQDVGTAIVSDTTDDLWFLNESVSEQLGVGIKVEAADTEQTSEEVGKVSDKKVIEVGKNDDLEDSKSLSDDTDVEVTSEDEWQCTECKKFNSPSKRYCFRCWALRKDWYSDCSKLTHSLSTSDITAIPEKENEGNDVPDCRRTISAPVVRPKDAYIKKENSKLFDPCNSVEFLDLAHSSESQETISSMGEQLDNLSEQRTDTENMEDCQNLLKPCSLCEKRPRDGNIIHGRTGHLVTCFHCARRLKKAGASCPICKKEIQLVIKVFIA
Target sequence (Q00987 whole entry, looked up): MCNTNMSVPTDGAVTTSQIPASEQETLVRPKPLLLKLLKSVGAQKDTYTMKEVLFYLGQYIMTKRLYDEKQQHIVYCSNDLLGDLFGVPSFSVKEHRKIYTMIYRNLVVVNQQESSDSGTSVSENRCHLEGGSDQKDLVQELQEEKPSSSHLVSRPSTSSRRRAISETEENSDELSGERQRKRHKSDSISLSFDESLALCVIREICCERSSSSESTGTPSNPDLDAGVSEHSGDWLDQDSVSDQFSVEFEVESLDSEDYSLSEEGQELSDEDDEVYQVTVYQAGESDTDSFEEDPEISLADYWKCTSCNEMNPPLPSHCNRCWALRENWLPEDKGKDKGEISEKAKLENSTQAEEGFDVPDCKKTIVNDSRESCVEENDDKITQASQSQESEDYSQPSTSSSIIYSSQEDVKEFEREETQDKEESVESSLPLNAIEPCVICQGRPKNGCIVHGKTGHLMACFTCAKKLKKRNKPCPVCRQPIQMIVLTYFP
Lmaj promast – Leishmania major promastigote growth inhibition. Leishmania major promastigotes, resazurin fluorescence viability. inhibition, % at 10 µM. 200,000 compounds, 9% hits; in the data active means inhibition above about 50%;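 further: promastigotes grown with compound for 44 hours at 28 °C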
CSC inhib – blocks cancer stem cells; cancer stem cell-like cells viability, luminescence; inhibition, % at 7.5 µM; 300,000 compounds, 1.1% hits; AID 2717; in the data active means inhibition above about 75%; inconclusive means no clear call, values can overlap the other calls; tested in HMLE shEcad cells
Beta cell apopt – beta cell apoptosis inhibition; 300,000 compounds, 0.8% hits; protection from apoptosis, % (test concentration not listed); INS-1E cytokine-induced death, ATP luminescence, 48 h; percent of positive-control rescue, neutral wells zero;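 active means Every replicate reaches about 75%, or at least half do and their mean reaches it too, limit read from the data; inconclusive means At least half of replicates reach the limit but their mean does not; inactive means Under half of replicates reach the limit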;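 further: 0% = cytokine-treated negative control wells and 100% = positive control rescue; higher means more ATP so stronger rescue from cytokine killing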
SKKanGAS inh – SKKanGAS growth inhibition | S. pyogenes SKKanGAS, kanamycin growth, BacTiter-Glo, 6 h | inhibition, % at 7.5 µM | 300,000 compounds, 1.3% hits | AID 1662;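 active means mean replicate score, as percent of positive control median, at least 50; inconclusive means mean below 50 but one replicate at or above 50; inactive means mean and every replicate below 50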;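 further: strain carries kanamycin resistance gene driven by streptokinase promoter and grows in 40 µg/ml kanamycin; loss of luminescence reflects streptokinase promoter inhibition or plain growth inhibition; 0% = median of DMSO wells and 100% = positive control at its reference dose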
T cruzi inh – T. cruzi replication inhibition; T. cruzi beta-gal in NIH3T3, luminescence, 90 h; inhibition, % (no concentration beside the values); 300,000 compounds, 1.4% hits;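 active means mean inhibition across valid replicates above about 55%, limit read from the data; inconclusive means mean below that limit but half or more replicates reach it; inactive means mean below it, under half of replicates reach it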;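 further: signal also drops with host cell toxicity which is not excluded here; 0% = plate median of DMSO wells and 100% = zero luminescence signal; higher percent means less beta-gal luminescence so fewer parasites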
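compound dosing = single 50 nL compound addition per well in DMSO | material = NIH/3T3 host cells with β-galactosidase reporter T. cruzi | input = 5,000 host fibroblasts per well | timing = ≥90 h infection period, 3 h prior cell attachment | read-out basis = percent inhibition of parasite-derived β-gal signal | detection = GalScreen β-gal luminescence, detergent lysis, 60 min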
An asterisk follows results filed as active; ? = inconclusive; nt = not tested or not shown. Most compounds without a hit are left out; they make up all but 9.4% or so of the library.

SMILES	Mdm2-MdmX inh	Lmaj promast	CSC inhib	Beta cell apopt	SKKanGAS inh	T cruzi inh
CC(=O)N1CCN(S(=O)(=O)c2cccc(C(=O)Nc3nc4c(s3)CCCC4)c2)CC1	12	5	2	-4	-2	43
CN1CCc2c(sc3c2c(=O)n(-c2ccccc2)c2nnc(SCc4ccc(Cl)cc4)n32)C1	29	41	-55	2	17	61*
Clc1ccc(C(c2nnnn2C2CCCC2)N2CCN(Cc3ccncc3)CC2)cc1 (stereo unspecified)	6	88*	-5	-3	2	-4
CCOC(=O)N1CCN(CC(O)COc2ccc(C)cc2C(C)(C)C)CC1 (stereo unspecified)	10	98*	-1	1	0	17
O=S(=O)(NCC(c1cccnc1)N1CCN(Cc2ccccc2)CC1)c1ccc(Cl)cc1 (stereo unspecified)	15	nt	11	0	1	58*
CCN(Cc1ccncc1)C(=O)c1cc(COc2ccc(C)c(C)c2)on1	-14	nt	25	-9	-17	56*
O=S(=O)(c1ccc(Cl)cc1)N1CCN(C2CCN(Cc3ccccc3)CC2)CC1	9	99*	70	-4	1	61*
Cc1cc(C)c(C)c(OCCOCCNCc2ccccc2)c1	-1	77*	30	19	0	20
COc1cc(C(=O)NC(=S)Nc2ccc(Cc3ccncc3)cc2)cc(OC)c1OC	15	nt	27	-2	51*	14
O=C(COc1ccc(C(=O)c2ccccc2)cc1)NCC(=O)Nc1ccccc1Br	24	62*	41	-3	-7	-2
Cc1cc(NC(=O)/C=C/c2ccccc2Cl)no1	-66	0	-3	4	-5	-152
O=C(Cn1cc([N+](=O)[O-])cn1)NC1CCCCCC1	20	nt	nt	-2	3	-3
Nc1nc(SCC(=O)NCc2ccccc2)[nH]c(=O)c1NC(=O)c1ccccc1F	-1	-10	10	nt	-12	-21
CNS(=O)(=O)c1cnccc1N1CCN(c2cccc(Cl)c2)CC1	10	100*	-9	-11	-2	15
CCOc1ccc(C(C)NC(=O)Cc2ccccc2F)cc1OCC (stereo unspecified)	11	5	nt	3	-2	6
O=C(C[C@H]1C[C@H](C(=O)N2CCCCC2)[C@@]2(CCc3ccccc3)c3[nH]c4cc(-c5ccco5)ccc4c3CCN2C1=O)NCc1cccc(C(F)(F)F)c1	19	nt	nt	nt	nt	nt
CCc1c(C)c(C#N)c2nc3ccccc3n2c1NCCN(C)C	-7	22	-1	10	1	68*
CN1C(=O)/C(=C/c2ccccc2Cl)Sc2ccc(C(=O)NCc3cccnc3)cc21	25	19	-6	-1	71*	9
CCOc1ccc2[nH]c3c(NCCO)ncnc3c2c1	-2	nt	1	-4	-2	4
COc1ccc(N=c2cc(-c3ccc(O)cc3)oc3ccccc23)cc1	-2	81*	40	42	-1	10
COc1ccc(N2CCN(C(CNC(=O)C(=O)NCCCO)c3ccco3)CC2)cc1 (stereo unspecified)	24	nt	-8	2	2	-2
CCN1CCN(c2cc(C)c3cc(NC(=S)NCCCN4CCc5ccccc5C4)ccc3n2)CC1	22	100*	37	-10	1	51
Oc1cc2c(cc1C(c1ccc(Br)cc1)N1CCCC1)OCO2 (stereo unspecified)	39	73*	nt	nt	nt	nt
O=C(CCNS(=O)(=O)c1ccc(Cl)cc1)N1CCN(c2ncccn2)CC1	30	nt	nt	nt	nt	nt
CCN1CCN(c2ccc(NC(=O)c3cccc(OCc4ccccc4)c3)cc2)CC1	38	-2	52	-1	1	19
SMILES	Mdm2-MdmX inh	Lmaj promast	CSC inhib	Beta cell apopt	SKKanGAS inh	T cruzi inh
CCCCCCCCOC(=O)c1c(CSC(=N)N)n(C)c2cc(Br)c(OC(C)=O)cc12	-5	nt	76*	-1	75*	22
O=C(/C=C/Nc1ccccc1Oc1ccccc1)c1ccco1	-25	77*	7	nt	1	3
O=c1c2c3nc4ccccc4nc3n(Cc3ccccc3)c2ncn1Cc1ccco1	nt	-1	nt	nt	nt	nt
CCOC(=O)C1CCCN(Cc2ccc(OCc3ccccc3)c(OC)c2)C1 (stereo unspecified)	16	nt	11	nt	-1	63*
COC(=O)C(Nc1ccccc1Cl)(c1cc(C)c(O)c(C)c1)C(F)(F)F (stereo unspecified)	22	25	3	9	88*	14
O=C(NCC1(N2CCOCC2)CCCCC1)c1ccc(Cl)c(S(=O)(=O)NCc2ccco2)c1	12	93*	4	6	-5	9
CCCCNC(=S)Nc1ccc(C(F)(F)F)cc1	18	1	33	7	9	6
COc1ccc(C(=O)CC(Nc2ccc([N+](=O)[O-])cc2)c2ccc(OC)cc2)cc1 (stereo unspecified)	9	82*	16	3	10	nt
COc1cccc(CC2(CO)CCN(Cc3ccc4cccc(F)c4n3)CC2)c1	10	80*	-7	-1	-1	35
CC(NC(=O)c1ccccc1)c1ccc(Br)cc1 (stereo unspecified)	-9	55*	9	3	1	7
CCc1ccc(OCC(=O)N/N=C/c2cc([N+](=O)[O-])ccc2N2CCCCCC2)cc1	14	100*	24	-4	11	5
COc1c(N2CCN(C(=S)Nc3ccccc3)C(C)C2)c(F)cc2c(=O)c(C(=O)O)cn(C3CC3)c12 (stereo unspecified)	nt	-2	nt	nt	nt	nt
COc1cc(/C=C/c2nc3ccccc3c(=O)[nH]2)ccc1OC(F)F	-14	nt	7	5	3	1
Cc1cc2nc(SCCOC(=O)Nc3cccc(Cl)c3)nc(C)c2cc1C	20	-4	67	0	nt	18
CSCC[C@H](NC(=O)N1CCn2c1nc1ccccc12)C(=O)N1CCCCC1	32	nt	-6	-9	-5	7
COc1cc(=O)n(C)c2c(OCC3OC(C)(C)OC3(C)C)cccc12 (stereo unspecified)	-14	-2	5	1	-5	7
Cc1cccc(NC(=S)N2CCC(N(C)CC3CCCO3)CC2)c1C (stereo unspecified)	28	82*	14	-5	8	7
Cc1ccnc(NC(=O)CSc2ccccn2)c1	7	nt	nt	nt	-6	-12
Cc1ccccc1COC(=O)c1nn(-c2ccccc2)nc1N	-19	12	nt	1	24	-7
O=C(CSc1nnc(CNC(=O)c2c(F)cccc2F)o1)c1ccccc1	2	nt	10	-10	15	12
O=C(Nc1c(-c2ccccc2)nc2ccc(Cl)cn12)c1cccs1	-13	79*	-6	-6	-3	-5
Clc1cccc(-c2nc(NCCN3CCOCC3)c3ccccc3n2)c1	45	75*	11	-8	-2	20
N#Cc1ccccc1S(=O)(=O)N1CCN(C(=O)C2CCCCC2)CC1	-30	nt	6	-1	nt	nt
N#CC1=C(N)C(C#N)(C#N)[C@H](c2ccoc2)[C@H]2CN(Cc3ccccc3)CC=C12	31	56*	48	2	-3	20
